The subject of assay [1] is HCT-15. Kind of assay: Anticancer activity against human HCT-15 cells assessed as inhibition of cell growth incubated for 48 hrs by MTT assay. In kind it is functional, cell-based. The following applies: HCT-15, 48 h. A digest of the protocol:
(§1)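 MTT assay against a panel of human cancer lines (U-251 glioblastoma, PC-3 prostatic adenocarcinoma, K-562 chronic myelogenous leukemia, HCT-15 colorectal adenocarcinoma) and monkey kidney fibroblasts (COS-7). Cells were exposed to compounds for 48 h. IC50 (µM) came from MTT readings as the mean ± SD of two independent trials, each run in triplicate.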

Assay [2] deals with COS-7. Kind of assay: Anticancer activity against African green monkey COS7 cells assessed as inhibition of cell growth incubated for 48 hrs by MTT assay. The following applies: Chlorocebus aethiops, COS-7, 48 h. In kind it is cell-based. The method in brief:
as §1
Background: Tetrazolium assays rely on reduction of a dye to a coloured formazan, in cell work by metabolically active cells.

Assay [3] relates to K562. Kind of assay: Anticancer activity against human K562 cells assessed as inhibition of cell growth incubated for 48 hrs by MTT assay. The following applies: K562, 48 h. In kind it is functional, cell-based. A digest of the protocol: as §1
Assay [4] concerns U-251. Kind of assay: Anticancer activity against human U-251 cells assessed as inhibition of cell growth incubated for 48 hrs by MTT assay. In kind it is functional, cell-based. The following applies: U-251, 48 h. The method in brief:
as §1

Assay [5] deals with PC-3. Kind of assay: Anticancer activity against human PC-3 cells assessed as inhibition of cell growth incubated for 48 hrs by MTT assay. In kind it is functional, cell-based. The following applies: PC-3, 48 h. A digest of the protocol:
as §1

What is called IC50 is the concentration at which inhibition is half-maximal.

A value given as a limit tells only on which side of the number the result lay.

As for `CCCCCCCCCCCCOc1cc(OCCCCCCCCCCCC)cc(C(=O)NCCN(CCC(=O)OC)CCC(=O)OC)c1`, the IC50 in assay [1], in assay [2], in assay [3], in assay [4] and in assay [5] was more than 1000 µM in each case.

Consider `CCCCCCCCCCCCOc1cc(OCCCCCCCCCCCC)cc(C(=O)NCCN(CCC(=O)NCCNC(=O)CN(C(=O)C(C)C)c2ccc([N+](=O)[O-])c(C(F)(F)F)c2)CCC(=O)NCCNC(=O)CN(C(=O)C(C)C)c2ccc([N+](=O)[O-])c(C(F)(F)F)c2)c1`, for which the IC50 in assay [1] was 22.4 µM; in assay [2], more than 1000 µM; in assay [3], 6.79 µM; in assay [4], 8.59 µM; in assay [5], 7.16 µM.

For `CCCCCCCCCCCCOc1cc(OCCCCCCCCCCCC)cc(C(=O)NCCN)c1`, the IC50 in assay [1], in assay [2], in assay [3], in assay [4] and in assay [5] was more than 1000 µM in each case.

With `CC(C)C(=O)N(CC(=O)NCCN)c1ccc([N+](=O)[O-])c(C(F)(F)F)c1`, the 50% inhibitory concentration (IC50) in assay [1] is more than 100 µM; in assay [2], 15.2 µM; in assay [3], 18 µM; in assay [4], 24.1 µM; in assay [5] it was 20.1 µM.

Take `COC(=O)CN(C(=O)C(C)C)c1ccc([N+](=O)[O-])c(C(F)(F)F)c1`: the IC50 in assay [1] was more than 100 µM; in assay [2] it was 12.1 µM; in assay [3] it was 14.1 µM; in assay [4], 20.1 µM; in assay [5] it was 19.1 µM.

Turning to `CCCCCCCCCCCCOc1cc(OCCCCCCCCCCCC)cc(C(=O)OC)c1`, the IC50 in assay [1], in assay [2], in assay [3], in assay [4] and in assay [5] was more than 1000 µM throughout.

Turning to `CC(C)C(=O)Nc1ccc([N+](=O)[O-])c(C(F)(F)F)c1` [FLUTAMIDE], the IC50 in assay [1] is more than 100 µM; in assay [2], 51.5 µM; in assay [3] it was 29.2 µM; in assay [4], 22.1 µM; in assay [5], 20.3 µM.

For the compound `CCCCCCCCCCCCOc1cc(OCCCCCCCCCCCC)cc(C(=O)NCCNC(=O)CN(C(=O)C(C)C)c2ccc([N+](=O)[O-])c(C(F)(F)F)c2)c1`, the IC50 is 19.2 µM in assay [1]; more than 1000 µM in assay [2]; 15.4 µM in assay [3]; 14.3 µM in assay [4]; 13.3 µM in assay [5].
